The target of test [1] is T1, Alpha-2A adrenergic receptor (Rattus norvegicus, UniProt P22909).
T1 sequence (P22909 whole entry): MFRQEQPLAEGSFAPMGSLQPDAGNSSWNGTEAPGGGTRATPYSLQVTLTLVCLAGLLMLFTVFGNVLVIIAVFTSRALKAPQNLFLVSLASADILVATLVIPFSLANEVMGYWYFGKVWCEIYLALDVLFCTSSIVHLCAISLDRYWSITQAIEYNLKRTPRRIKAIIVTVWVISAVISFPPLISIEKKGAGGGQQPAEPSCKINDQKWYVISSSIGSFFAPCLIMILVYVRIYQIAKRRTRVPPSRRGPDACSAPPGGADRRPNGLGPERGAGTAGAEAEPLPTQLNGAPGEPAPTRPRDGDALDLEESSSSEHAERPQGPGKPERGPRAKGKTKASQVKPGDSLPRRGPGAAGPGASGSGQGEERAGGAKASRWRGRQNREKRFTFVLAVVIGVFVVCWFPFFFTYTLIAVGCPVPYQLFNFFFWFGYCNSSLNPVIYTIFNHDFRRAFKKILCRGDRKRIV
Kind of test: The compound was tested for binding affinity against alpha-2D adrenergic receptor.

Test [2] concerns the target T2, 5-hydroxytryptamine receptor 1A (Rattus norvegicus, UniProt P19327).
T2 sequence (P19327 whole entry): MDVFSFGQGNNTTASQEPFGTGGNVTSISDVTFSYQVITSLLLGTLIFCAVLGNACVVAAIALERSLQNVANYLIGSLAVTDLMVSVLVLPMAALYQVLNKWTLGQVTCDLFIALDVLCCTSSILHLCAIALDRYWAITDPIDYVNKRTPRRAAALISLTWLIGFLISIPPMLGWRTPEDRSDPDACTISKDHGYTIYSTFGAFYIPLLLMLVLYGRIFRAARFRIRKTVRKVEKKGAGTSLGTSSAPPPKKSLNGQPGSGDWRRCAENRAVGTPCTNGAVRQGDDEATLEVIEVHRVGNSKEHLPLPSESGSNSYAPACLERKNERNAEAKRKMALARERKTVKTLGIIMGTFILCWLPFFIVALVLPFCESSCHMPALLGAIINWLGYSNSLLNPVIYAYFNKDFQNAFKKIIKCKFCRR
Briefly: Binding affinity towards 5-hydroxytryptamine 1A receptor from rat brain using [3H]-8-OH-DPAT as radioligand.

The test system of a further test is Mus musculus. Briefly: Antagonistic activity against apomorphine induced climbing in the mouse after po administration. Type of test: functional. The gist of the method:
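Male CD1 mice (20–25 g), groups of 10, dosed po with compound or vehicle ([…]) at set times before apomorphine 0.88 mg/kg sc. Each mouse placed in an inverted open-ended wire cage; climbing scored 0–2 at 10 and 20 min after apomorphine.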

The target in test [3] is 5-hydroxytryptamine receptor 1B (Sus scrofa, UniProt P79399). Briefly: The compound was tested for binding affinity against 5-hydroxytryptamine 1B receptor. The gist of the method:
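Pig caudate membranes washed at 37 °C to remove endogenous 5-HT, in 50 mM Tris-HCl pH 7.7. Incubated 45 min at 25 °C with 4 nM [3H]sumatriptan plus CaCl2, pargyline and ascorbate, test agent at 10^-6 M; 10 μM 5-HT for nonspecific binding. Filtration, scintillation counting; percent displacement of specific binding.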

For one compound, Ki and ED50 results are on record in ChEMBL document CHEMBL1132360, “N-Substituted (2,3-dihydro-1,4-benzodioxin-2-yl)methylamine derivatives as D(2) antagonists/5-HT(1A) partial agonists with potential as atypical antipsychotic agents” (J Med Chem, 1999).

Each structure is given as a SMILES string.

5-hydroxytryptamine receptor 1B, sequence (P79399 whole entry): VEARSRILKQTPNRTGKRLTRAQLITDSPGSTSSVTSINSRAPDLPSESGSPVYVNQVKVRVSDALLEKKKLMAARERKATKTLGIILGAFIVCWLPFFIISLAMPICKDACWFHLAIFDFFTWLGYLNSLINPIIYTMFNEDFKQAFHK

In general, Ki refers to a measure of affinity in units of concentration, obtained from inhibition or displacement. As a reminder, the ED50 is the dose at which the effect has come halfway, by size or by number of responders. A high value points to a need for a large dose. Consider `COc1ccccc1N1CCC(CNCC2COc3ccc(Cl)cc3O2)CC1` (centres undefined), for which the inhibitory constant (Ki) is above 500 nM in test [1], 22 nM in test [2] and above 1000 nM in test [3]. Moreover, the ED50 with Mus musculus worked out at 5 mg/kg.
